Source: ChEMBL document CHEMBL2424622, “Development of amino-pyrimidine inhibitors of c-Jun N-terminal kinase (JNK): kinase profiling guided optimization of a 1,2,3-benzotriazole lead” (Bioorg Med Chem Lett, 2013)

How the values were obtained:
[1] = molecular target: Tyrosine-protein kinase Fyn (Homo sapiens) (UniProt P06241); assay: Competitive binding affinity to FYN (unknown origin) at 10 uM in presence of ATP relative to control
Outline: (§1)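 In vitro ATP-site competition binding assay, part of profiling against a diverse panel of 128 kinases. Each compound was tested at a single concentration of 10 µM. Kinome selectivity was summarized as S15 selectivity scores.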

[2] = molecular target: RAC-beta serine/threonine-protein kinase (Homo sapiens) (UniProt P31751); assay: Competitive binding affinity to AKT2 (unknown origin) at 10 uM in presence of ATP relative to control
[3] = molecular target: Angiopoietin-1 receptor (Homo sapiens) (UniProt Q02763); assay: Competitive binding affinity to TIE2 (unknown origin) at 10 uM in presence of ATP relative to control
Outline: (§2)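 In vitro ATP-site competition binding assay across a diverse panel of 128 kinases, with compound tested at a single concentration. Kinase selectivity scores (S15) were calculated from the panel profiles.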

[4] = molecular target: Serine/threonine-protein kinase PAK 5 (Homo sapiens) (UniProt Q9P286); assay: Competitive binding affinity to PAK7/PAK5 (unknown origin) at 10 uM in presence of ATP relative to control; outline: as §2
[5] = molecular target: T1, Mitogen-activated protein kinase kinase kinase kinase 3 (Homo sapiens) (UniProt Q8IVH8); assay: Competitive binding affinity to MAP4K3 (unknown origin) at 10 uM in presence of ATP relative to control
T1 sequence (whole entry): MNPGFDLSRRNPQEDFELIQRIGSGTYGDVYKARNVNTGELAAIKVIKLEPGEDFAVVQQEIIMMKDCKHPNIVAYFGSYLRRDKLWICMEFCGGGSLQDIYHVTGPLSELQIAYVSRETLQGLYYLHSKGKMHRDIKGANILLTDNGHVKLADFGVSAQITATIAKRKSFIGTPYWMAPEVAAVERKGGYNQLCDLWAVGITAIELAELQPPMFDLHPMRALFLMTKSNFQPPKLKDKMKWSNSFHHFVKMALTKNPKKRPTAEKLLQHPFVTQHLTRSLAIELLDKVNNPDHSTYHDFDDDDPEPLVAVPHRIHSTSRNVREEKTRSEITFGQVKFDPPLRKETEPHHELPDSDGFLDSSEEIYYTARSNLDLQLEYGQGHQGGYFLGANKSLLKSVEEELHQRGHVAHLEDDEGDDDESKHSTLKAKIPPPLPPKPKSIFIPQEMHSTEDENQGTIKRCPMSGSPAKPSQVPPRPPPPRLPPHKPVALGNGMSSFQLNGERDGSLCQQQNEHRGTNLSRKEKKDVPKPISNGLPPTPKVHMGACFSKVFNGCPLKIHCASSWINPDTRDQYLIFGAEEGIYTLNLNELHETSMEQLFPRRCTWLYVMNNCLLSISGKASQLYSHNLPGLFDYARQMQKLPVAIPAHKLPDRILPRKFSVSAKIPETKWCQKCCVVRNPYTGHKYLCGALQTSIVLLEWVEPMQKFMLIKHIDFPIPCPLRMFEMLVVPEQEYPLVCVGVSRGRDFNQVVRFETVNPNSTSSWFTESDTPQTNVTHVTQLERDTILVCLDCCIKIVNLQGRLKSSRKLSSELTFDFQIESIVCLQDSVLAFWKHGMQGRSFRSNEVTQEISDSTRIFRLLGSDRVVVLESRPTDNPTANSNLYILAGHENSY

[6] = molecular target: Death-associated protein kinase 3 (Homo sapiens, UniProt O43293); assay: Competitive binding affinity to DAPK3 (unknown origin) at 10 uM in presence of ATP relative to control
Outline: (§3)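 In vitro ATP-site competition binding assay across a diverse panel of 128 kinases, with each compound tested at a single concentration. Kinase binding is expressed relative to control.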

[7] = molecular target: T2, Serine/threonine-protein kinase Nek2 (Homo sapiens) (UniProt P51955); assay: Competitive binding affinity to NEK2 (unknown origin) at 10 uM in presence of ATP relative to control; outline: as §2
T2 sequence (whole entry): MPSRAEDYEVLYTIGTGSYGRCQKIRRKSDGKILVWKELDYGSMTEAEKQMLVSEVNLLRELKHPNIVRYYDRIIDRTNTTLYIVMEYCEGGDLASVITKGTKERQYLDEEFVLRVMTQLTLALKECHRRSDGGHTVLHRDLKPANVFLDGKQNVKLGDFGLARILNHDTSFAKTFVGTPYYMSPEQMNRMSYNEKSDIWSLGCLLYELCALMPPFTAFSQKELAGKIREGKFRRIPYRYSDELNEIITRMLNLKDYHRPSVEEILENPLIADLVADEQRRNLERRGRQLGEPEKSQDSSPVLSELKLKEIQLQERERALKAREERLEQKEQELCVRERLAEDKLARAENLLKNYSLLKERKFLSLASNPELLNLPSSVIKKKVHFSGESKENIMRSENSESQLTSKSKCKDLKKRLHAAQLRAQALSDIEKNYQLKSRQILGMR

[8] = molecular target: Mitogen-activated protein kinase kinase kinase 4 (Homo sapiens) (UniProt Q9Y6R4); assay: Competitive binding affinity to MAP3K4 (unknown origin) at 10 uM in presence of ATP relative to control; outline: as §1
[9] = molecular target: T3, cGMP-dependent protein kinase 1 (Homo sapiens) (UniProt Q13976); assay: Competitive binding affinity to PRKG1 (unknown origin) at 10 uM in presence of ATP relative to control
T3 sequence (whole entry): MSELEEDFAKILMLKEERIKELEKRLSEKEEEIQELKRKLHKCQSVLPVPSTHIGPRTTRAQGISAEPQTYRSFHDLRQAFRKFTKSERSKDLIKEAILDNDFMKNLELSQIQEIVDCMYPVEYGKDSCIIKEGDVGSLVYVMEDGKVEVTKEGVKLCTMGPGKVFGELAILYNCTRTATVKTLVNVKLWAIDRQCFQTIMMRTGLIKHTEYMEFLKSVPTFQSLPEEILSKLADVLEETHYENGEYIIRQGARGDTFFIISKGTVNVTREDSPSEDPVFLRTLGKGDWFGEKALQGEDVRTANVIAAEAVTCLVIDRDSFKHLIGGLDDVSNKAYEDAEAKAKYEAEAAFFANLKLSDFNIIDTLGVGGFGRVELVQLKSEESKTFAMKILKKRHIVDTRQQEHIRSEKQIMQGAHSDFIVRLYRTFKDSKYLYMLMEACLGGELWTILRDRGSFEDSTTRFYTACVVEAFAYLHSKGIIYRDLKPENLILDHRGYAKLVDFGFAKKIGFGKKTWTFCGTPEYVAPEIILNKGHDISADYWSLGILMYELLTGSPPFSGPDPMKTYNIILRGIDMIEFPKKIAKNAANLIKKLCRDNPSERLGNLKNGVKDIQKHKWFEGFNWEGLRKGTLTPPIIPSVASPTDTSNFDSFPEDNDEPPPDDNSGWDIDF

[10] = molecular target: Protein-tyrosine kinase 2-beta (Homo sapiens) (UniProt Q14289); assay: Competitive binding affinity to PTK2B (unknown origin) at 10 uM in presence of ATP relative to control; outline: as §2
[11] = molecular target: Ribosomal protein S6 kinase alpha-2 (Homo sapiens) (UniProt Q15349); assay: Competitive binding affinity to RPS6KA2 kinase domain 1 (unknown origin) at 10 uM in presence of ATP relative to control; outline: as §3

Sequence of Death-associated protein kinase 3 (O43293 whole entry, looked up): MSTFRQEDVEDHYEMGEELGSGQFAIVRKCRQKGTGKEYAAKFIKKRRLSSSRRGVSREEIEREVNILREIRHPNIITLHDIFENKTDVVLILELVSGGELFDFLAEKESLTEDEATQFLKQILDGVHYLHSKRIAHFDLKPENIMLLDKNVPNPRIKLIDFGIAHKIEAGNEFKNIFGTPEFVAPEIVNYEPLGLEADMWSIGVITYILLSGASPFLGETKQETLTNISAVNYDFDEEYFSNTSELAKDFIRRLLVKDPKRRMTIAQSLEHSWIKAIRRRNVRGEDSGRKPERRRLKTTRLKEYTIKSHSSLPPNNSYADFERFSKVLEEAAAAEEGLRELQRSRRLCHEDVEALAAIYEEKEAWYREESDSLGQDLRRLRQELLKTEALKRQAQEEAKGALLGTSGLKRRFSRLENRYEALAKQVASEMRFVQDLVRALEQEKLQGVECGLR
Sequence of Protein-tyrosine kinase 2-beta (Homo sapiens) (Q14289 whole entry, looked up, the tested form may be a part): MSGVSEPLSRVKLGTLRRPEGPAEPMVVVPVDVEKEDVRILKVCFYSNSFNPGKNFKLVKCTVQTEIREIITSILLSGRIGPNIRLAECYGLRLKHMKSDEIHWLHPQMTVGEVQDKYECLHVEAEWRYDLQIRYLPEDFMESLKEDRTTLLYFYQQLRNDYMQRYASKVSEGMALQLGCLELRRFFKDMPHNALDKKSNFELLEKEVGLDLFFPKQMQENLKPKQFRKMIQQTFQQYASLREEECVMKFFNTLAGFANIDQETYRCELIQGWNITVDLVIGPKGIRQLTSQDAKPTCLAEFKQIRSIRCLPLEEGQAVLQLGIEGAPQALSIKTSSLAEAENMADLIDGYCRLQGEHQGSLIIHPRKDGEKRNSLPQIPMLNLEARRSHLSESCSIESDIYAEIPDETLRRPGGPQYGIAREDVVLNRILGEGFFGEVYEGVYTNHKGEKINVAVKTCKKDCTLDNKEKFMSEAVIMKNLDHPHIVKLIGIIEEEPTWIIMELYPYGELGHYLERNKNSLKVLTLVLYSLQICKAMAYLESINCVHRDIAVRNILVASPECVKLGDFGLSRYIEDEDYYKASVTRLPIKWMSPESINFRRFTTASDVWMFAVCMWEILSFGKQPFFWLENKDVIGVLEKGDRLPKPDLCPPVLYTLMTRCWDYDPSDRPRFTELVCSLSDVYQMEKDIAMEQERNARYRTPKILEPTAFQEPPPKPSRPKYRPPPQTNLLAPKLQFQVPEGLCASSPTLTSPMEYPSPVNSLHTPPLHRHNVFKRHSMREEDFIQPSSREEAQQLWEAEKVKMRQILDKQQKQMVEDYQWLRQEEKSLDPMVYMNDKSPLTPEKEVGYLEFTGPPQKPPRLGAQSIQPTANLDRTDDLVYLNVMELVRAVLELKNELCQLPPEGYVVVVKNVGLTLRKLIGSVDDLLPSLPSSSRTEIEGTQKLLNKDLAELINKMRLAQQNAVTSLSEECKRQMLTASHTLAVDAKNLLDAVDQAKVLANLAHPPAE
Sequence of Tyrosine-protein kinase Fyn (Homo sapiens) (P06241 2-537 limits assumed): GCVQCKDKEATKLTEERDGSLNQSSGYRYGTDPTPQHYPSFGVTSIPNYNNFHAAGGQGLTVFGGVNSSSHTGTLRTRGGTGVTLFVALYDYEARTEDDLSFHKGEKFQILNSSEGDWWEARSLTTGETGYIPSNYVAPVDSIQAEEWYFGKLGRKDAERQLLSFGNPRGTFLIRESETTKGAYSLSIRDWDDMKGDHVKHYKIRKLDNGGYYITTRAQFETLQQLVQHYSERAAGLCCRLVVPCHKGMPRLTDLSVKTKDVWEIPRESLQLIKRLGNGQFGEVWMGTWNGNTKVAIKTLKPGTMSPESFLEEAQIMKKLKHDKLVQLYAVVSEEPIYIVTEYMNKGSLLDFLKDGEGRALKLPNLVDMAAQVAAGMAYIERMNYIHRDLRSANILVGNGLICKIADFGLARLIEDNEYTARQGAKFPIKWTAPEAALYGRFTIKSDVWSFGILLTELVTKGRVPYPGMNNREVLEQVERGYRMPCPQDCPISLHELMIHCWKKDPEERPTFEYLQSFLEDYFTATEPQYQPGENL
Sequence of Mitogen-activated protein kinase kinase kinase 4 (Homo sapiens) (Q9Y6R4 whole entry): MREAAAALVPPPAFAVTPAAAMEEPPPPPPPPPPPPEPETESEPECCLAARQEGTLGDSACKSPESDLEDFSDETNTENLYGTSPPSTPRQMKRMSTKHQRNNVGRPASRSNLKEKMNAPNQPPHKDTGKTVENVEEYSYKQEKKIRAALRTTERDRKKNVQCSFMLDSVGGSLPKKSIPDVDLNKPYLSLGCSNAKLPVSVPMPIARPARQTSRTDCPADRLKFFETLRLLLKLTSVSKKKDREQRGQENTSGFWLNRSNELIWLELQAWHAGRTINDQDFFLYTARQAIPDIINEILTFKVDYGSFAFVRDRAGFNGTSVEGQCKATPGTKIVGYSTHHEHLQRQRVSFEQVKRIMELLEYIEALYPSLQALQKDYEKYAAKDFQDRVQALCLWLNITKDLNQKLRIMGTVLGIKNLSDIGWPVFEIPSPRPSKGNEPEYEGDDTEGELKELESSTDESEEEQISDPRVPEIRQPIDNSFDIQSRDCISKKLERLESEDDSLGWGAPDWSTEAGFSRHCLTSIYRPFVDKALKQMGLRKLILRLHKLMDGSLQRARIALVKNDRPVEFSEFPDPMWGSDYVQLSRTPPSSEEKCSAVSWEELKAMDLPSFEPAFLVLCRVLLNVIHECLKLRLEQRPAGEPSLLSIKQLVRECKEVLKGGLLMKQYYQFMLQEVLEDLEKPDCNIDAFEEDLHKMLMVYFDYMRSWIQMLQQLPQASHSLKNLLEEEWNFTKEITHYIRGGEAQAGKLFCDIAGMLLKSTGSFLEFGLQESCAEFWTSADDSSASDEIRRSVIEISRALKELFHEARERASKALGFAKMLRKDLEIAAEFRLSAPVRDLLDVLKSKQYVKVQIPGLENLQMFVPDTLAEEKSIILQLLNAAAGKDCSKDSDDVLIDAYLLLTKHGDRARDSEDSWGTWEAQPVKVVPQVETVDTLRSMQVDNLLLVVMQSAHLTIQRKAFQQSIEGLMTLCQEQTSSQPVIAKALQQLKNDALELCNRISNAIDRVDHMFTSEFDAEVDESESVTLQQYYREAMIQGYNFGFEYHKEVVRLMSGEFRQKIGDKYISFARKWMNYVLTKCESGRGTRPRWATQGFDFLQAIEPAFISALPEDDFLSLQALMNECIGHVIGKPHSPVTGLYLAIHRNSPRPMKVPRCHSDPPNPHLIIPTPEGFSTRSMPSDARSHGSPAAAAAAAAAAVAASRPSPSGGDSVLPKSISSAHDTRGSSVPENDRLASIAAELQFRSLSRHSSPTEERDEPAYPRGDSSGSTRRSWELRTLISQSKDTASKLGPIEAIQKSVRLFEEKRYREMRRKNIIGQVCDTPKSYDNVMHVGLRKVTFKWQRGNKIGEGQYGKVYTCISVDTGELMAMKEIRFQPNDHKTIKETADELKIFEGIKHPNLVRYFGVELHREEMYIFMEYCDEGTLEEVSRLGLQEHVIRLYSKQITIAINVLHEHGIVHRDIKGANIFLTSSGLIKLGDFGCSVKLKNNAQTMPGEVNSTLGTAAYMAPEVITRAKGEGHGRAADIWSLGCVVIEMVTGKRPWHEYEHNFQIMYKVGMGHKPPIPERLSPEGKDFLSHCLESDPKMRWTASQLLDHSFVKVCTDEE
Sequence of Angiopoietin-1 receptor (Homo sapiens) (Q02763 whole entry): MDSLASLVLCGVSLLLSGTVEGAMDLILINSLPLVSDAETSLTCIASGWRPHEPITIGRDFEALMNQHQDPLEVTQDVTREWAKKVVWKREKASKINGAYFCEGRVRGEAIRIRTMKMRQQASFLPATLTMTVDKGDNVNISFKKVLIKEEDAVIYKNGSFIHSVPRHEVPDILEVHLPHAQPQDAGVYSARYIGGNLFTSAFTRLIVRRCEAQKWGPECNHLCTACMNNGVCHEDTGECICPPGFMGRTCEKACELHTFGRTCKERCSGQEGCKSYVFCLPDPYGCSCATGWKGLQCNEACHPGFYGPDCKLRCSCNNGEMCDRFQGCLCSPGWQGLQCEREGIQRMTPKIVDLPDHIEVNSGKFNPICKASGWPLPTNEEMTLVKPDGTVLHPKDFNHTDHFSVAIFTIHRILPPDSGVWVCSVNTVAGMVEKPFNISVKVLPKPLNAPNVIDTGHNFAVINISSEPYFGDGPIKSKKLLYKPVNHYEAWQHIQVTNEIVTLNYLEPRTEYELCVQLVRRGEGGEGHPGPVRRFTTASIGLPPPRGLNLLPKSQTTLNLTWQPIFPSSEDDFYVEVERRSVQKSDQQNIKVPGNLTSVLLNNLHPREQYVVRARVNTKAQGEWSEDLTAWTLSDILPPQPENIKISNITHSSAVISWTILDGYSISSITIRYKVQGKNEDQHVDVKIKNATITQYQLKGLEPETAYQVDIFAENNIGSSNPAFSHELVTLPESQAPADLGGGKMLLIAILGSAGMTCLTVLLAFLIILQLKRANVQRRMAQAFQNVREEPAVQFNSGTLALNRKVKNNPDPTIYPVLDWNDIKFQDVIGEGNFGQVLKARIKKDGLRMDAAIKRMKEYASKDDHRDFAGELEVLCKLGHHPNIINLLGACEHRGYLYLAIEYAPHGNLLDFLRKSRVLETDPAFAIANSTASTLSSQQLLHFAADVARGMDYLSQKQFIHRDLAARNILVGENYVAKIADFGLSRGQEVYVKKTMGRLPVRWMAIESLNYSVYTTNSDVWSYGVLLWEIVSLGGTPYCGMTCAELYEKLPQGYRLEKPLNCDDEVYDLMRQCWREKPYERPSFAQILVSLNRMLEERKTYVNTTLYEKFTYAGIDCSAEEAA

| SMILES | inhibition [1] [%] | inhibition [2] [%] | inhibition [3] [%] | inhibition [4] [%] | inhibition [5] [%] | inhibition [6] [%] | inhibition [7] [%] | inhibition [8] [%] | inhibition [9] [%] | inhibition [10] [%] | inhibition [11] [%] |
| --- | --- | --- | --- | --- | --- | --- | --- | --- | --- | --- | --- |
| O[C@H]1CC[C@H](Nc2nccc(-n3nnc4ccccc43)n2)CC1 | < 50 | < 50 | < 50 | < 50 | < 50 | 93 | < 50 | < 50 | < 50 | < 50 | 95 |
| N[C@H]1CC[C@H](Nc2nccc(-n3nnc4ccccc43)n2)CC1 | 80 | – | < 50 | < 50 | – | 95 | < 50 | 84 | – | < 50 | 91 |
| O=C([C@H]1CC[C@H](Nc2nccc(-n3nnc4ccccc43)n2)CC1)N1CCOCC1 | 81 | – | < 50 | < 50 | – | 64 | < 50 | < 50 | – | < 50 | 100 |
| CS(=O)(=O)CCCOc1cccc2c1ccn2-c1ccnc(N[C@H]2CC[C@H](C(=O)N3CCC(O)CC3)CC2)n1 | – | – | – | – | – | > 85 | – | – | – | – | – |
| O[C@H]1CC[C@H](Nc2nccc(-n3ncc4ccccc43)n2)CC1 | < 50 | < 50 | < 50 | < 50 | < 50 | < 50 | < 50 | < 50 | < 50 | < 50 | 73 |
| O[C@H]1CC[C@H](Nc2nccc(-c3n[nH]c4ccccc34)n2)CC1 | 77 | < 50 | < 50 | 86 | 97 | 96 | < 50 | 100 | < 50 | 77 | 99 |
| O[C@H]1CC[C@H](Nc2nccc(-n3ccc4ccccc43)n2)CC1 | < 50 | < 50 | < 50 | < 50 | < 50 | < 50 | < 50 | < 50 | < 50 | < 50 | < 50 |
